What was measured:
[1] = biological target: Melanin-concentrating hormone receptor 1 (Rattus norvegicus, UniProt P97639); test: Displacement of [125I]-MCH (4 to 19 residues) from rat MCHR1 expressed in CHO cell membranes after 1 hr by liquid scintillation counting analysis
Method in brief: (§1)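 Membranes from MCHR1-expressing CHO cells, homogenized in NaHCO3/EDTA with protease inhibitors, 100000g pellet held at 2 mg/mL protein in 20 mM Tris-HCl pH 7.5, 5 mM EDTA, protease inhibitors.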

[2] = biological target: T1, Melanin-concentrating hormone receptor 1 (Homo sapiens, UniProt Q99705); test: Displacement of [125I]-MCH (4 to19 residues) from human MCHR1 expressed in CHO cell membranes after 1 hr by liquid scintillation counting analysis; method in brief: as §1
Mus musculus [3] = test: Effect on food intake in MCHR-deficient high fat diet fed mouse at 10 to 30 mg/kg, po administered for 3 days measured during 3 days of dosing; assay type: ADME, organism-based; conditions: in vivo, 72 h
Method in brief: (§2)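 Male MCHR1-deficient and wild-type littermate mice (45 weeks old) on high-fat diet D12451 from 5 weeks, singly housed, acclimated with 0.5 mL tap water dosing, grouped by day −3 to −1 intake and day −1 weight. Oral vehicle (0.5% methylcellulose) or suspension at 10 mL/kg for 3 days, n = 5–6; cumulative 3-day intake; Williams test.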

[4] = Drug uptake in diet-induced obese F344/jcl rat brain at 10 mg/kg, po administered on day 1 measured 24 hrs post dose; assay type: ADME, organism-based
Method in brief: (§3)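 From the DIO F344 rat 2-day feeding study (oral, 0.5% methylcellulose): plasma and brain concentrations taken 24 h after the day-1 dose; brain/plasma ratio from these.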

Plasma [5] = test: Free plasma concentration in diet-induced obese F344/jcl rat at 10 mg/kg administered after 24 hrs in day 1; assay type: ADME, organism-based; conditions: in vivo
Method in brief: (§4)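 Plasma level 24 h after day-1 oral dose in DIO F344 rats multiplied by the free fraction measured in DIO rat plasma to give free concentration.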

[6] = AUC (0 to 8 hrs) in Sprague-Dawley rat at 1 mg/kg, po administered through cassette dosing by LC/MS/MS analysis; assay type: ADME, organism-based; parameters: time < 8 hr, dose 1 mg/kg, route oral; conditions: in vivo
[7] = Ratio of drug level in brain to plasma in diet-induced obese F344/jcl rat at 3 mg/kg, po administered on day 1 measured 24 hrs post dose; assay type: ADME, organism-based; conditions: read-out: BPR; method in brief: as §3
[8] = Ratio of drug level in brain to plasma in diet-induced obese F344/jcl rat at 10 mg/kg, po administered on day 1 measured 24 hrs post dose; assay type: ADME, organism-based; conditions: read-out: BPR; method in brief: as §3
Rattus norvegicus [9] = species: Rattus norvegicus; test: animal or person; conditions: F344/jcl, po, 336 h, read-out: INH
[10] = Drug uptake in diet-induced obese F344/jcl rat brain at 3 mg/kg, po administered on day 1 measured 24 hrs post dose; assay type: ADME, organism-based; conditions: read-out: Drug uptake; method in brief: as §3
[11] = Volume of distribution at steady state in Sprague-Dawley rat at 0.1 mg/kg, iv by LC/MS/MS analysis; assay type: ADME, organism-based; conditions: in vivo, read-out: Vdss
Method in brief: (§5)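 Nonfasted male SD rats (8 weeks old, n = 3) given 0.1 mg/kg iv by cassette dosing; plasma deproteinized with acetonitrile, centrifuged, and supernatant concentrations measured by LC/MS/MS.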

Rattus norvegicus [12] = species: Rattus norvegicus; test: animal or person; conditions: F344/jcl, po, 48 h, read-out: INH
Rattus norvegicus [13] = test: Antiobesity activity in diet-induced obese F344/jcl rat assessed as reduction in body weight at 3 mg/kg, po qd administered through repeated dosing for 2 weeks measured during 2 weeks of dosing relative to vehicle-treated control; assay type: functional; parameters: scale not given: the % may be the effect or the level left
Method in brief: (§6)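 Male DIO F344/Jcl rats (45 weeks old, high-fat diet), habituated and grouped as for feeding study; once-daily oral dosing in 0.5% methylcellulose at 2 mL/kg for 2 weeks, 1–3 h before dark onset after weighing, n = 6. Body weight change as percent of initial weight, compared with vehicle.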

[14] = Unbound fraction in po dosed diet-induced obese F344/jcl rat plasma; assay type: ADME, organism-based
[15] = Total clearance in Sprague-Dawley rat at 0.1 mg/kg, iv administered through cassette dosing by LC/MS/MS analysis; assay type: ADME, organism-based; conditions: in vivo; method in brief: as §5
[16] = Plasma concentration in diet-induced obese F344/jcl rat at 10 mg/kg, po administered on day 1 measured 24 hrs post dose; assay type: ADME, organism-based; method in brief: as §3
[17] = Cmax in Sprague-Dawley rat at 1 mg/kg, po administered through cassette dosing by LC/MS/MS analysis; assay type: ADME, organism-based; parameters: dose 1 mg/kg, route oral; conditions: in vivo
Rattus norvegicus [18] = test: Antiobesity activity in diet-induced obese F344/jcl rat assessed as reduction in body weight at 10 mg/kg, po qd administered through repeated dosing for 2 weeks measured during 2 weeks of dosing relative to vehicle-treated control; assay type: functional; parameters: scale not given: the % may be the effect or the level left; method in brief: as §6
[19] = Lipophilicity, log D of the compound at pH 7.4; assay type: physicochemical; conditions: buffer
Method in brief: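 Chromatographic HPLC method with UV detection, estimating octanol/buffer partition at pH 7.4.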

[20] = biological target: T1, Melanin-concentrating hormone receptor 1; assay type: functional, cell-based, CHO
[21] = Tmax in Sprague-Dawley rat at 1 mg/kg, po administered through cassette dosing by LC/MS/MS analysis; assay type: ADME, organism-based; conditions: in vivo
Rattus norvegicus [22] = species: Rattus norvegicus; test: animal or person; conditions: F344/jcl, po, 48 h, read-out: INH; remark: listed apart in the source
[23] = Oral bioavailability in Sprague-Dawley rat at 1 mg/kg, administered through cassette dosing by LC/MS/MS analysis; assay type: ADME, organism-based; conditions: in vivo
Rattus norvegicus [24] = species: Rattus norvegicus; test: animal or person; conditions: F344/jcl, po, 336 h, read-out: INH; remark: listed apart in the source
Mus musculus [25] = test: Anorectic activity in po dosed high fat diet fed wild type mouse assessed as reduction of food intake administered for 3 days measured during 3 days of dosing; assay type: functional, organism-based; method in brief: as §2
HepG2 = test: Induction of phospholipidosis in human HepG2 cells at 0.6 to 20 uM after 24 hrs by NBD-PE-based fluorometric analysis; assay type: cell-based; conditions: hepg2, 24 h
Method in brief: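 HepG2 cells in DMEM with 5% FBS, precultured 24 h, then exposed 24 h at 37 °C to 60 μM NBD-PE medium plus compound medium (0.6 or 20 μM, added 1:1); amiodarone 10 μM final as reference. NBD-PE uptake fluorescence (ex 485/em 538), blank subtracted, expressed relative to amiodarone; maximum value taken.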

Plasma [26] = test: Free plasma concentration in diet-induced obese F344/jcl rat at 3 mg/kg, po administered on day 1 measured 24 hrs post dose; assay type: ADME, organism-based; conditions: in vivo; method in brief: as §4
[27] = Plasma concentration in diet-induced obese F344/jcl rat at 3 mg/kg, po administered on day 1 measured 24 hrs post dose; assay type: ADME, organism-based; method in brief: as §3

Melanin-concentrating hormone receptor 1 (Rattus norvegicus, UniProt P97639), sequence (P97639 whole entry, the tested form may be a part): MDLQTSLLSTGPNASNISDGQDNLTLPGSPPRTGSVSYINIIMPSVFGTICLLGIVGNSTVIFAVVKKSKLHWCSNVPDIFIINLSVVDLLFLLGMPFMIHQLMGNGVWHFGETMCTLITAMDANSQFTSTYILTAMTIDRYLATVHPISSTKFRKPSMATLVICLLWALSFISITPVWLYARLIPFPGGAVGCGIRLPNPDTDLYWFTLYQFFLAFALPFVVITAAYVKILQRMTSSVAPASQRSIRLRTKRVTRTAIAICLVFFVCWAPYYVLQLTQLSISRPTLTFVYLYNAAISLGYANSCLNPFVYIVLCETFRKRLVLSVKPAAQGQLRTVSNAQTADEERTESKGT
T1 sequence (Q99705 whole entry, the tested form may be a part): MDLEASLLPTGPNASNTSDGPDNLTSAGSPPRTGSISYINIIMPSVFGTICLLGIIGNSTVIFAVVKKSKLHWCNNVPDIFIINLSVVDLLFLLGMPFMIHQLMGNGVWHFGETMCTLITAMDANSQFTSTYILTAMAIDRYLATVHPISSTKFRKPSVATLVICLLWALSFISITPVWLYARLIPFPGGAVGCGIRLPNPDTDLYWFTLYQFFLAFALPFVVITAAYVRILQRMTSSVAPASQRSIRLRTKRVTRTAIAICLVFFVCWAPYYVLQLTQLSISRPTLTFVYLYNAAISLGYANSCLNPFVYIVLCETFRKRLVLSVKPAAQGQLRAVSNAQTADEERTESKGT

With `COCc1nc2ccc(-n3ccc(OCc4ccc(F)cc4)cc3=O)cn2c1C` the IC50 [1] was over 1000 nM and the IC50 [2] was over 1000 nM.
For `Cc1c(C2CC2)nc2ccc(-n3ccc(OCc4ccc(Cl)cc4)cc3=O)cn12`, the Activity (Mus musculus [3]) was “Non-toxic”, the concentration at 24 h [4] was 841 ng/g and the “Cp(f)” value (Plasma [5]) was 66.5 nM. The AUC(0-t) at 8 h [6] was 1880 ng·h/mL, the Kp at 24 h [7] was 0.61 and the Kp at 24 h [8] was 0.62. It also gave an inhibition in vivo at 3 mg/kg (Rattus norvegicus [9]) of 15.4%, a concentration at 24 h [10] of 218 ng/g and a Vd [11] of 1.05 L/kg. For the same compound, the IC50 [1] was 20 nM, the inhibition in vivo at 10 mg/kg (Rattus norvegicus [12]) was 29.6% and the Activity (Rattus norvegicus [13]) was 3.7%. For the same compound, the fraction unbound [14] was 0.02, the clearance [15] was 5.2 mL/min/kg and the concentration at 24 h [16] was 1350 ng/mL. For the same compound, the Cmax [17] was 313 ng/mL, the Activity (Rattus norvegicus [18]) was 8.6% and the logD [19] was 3.2. The IC50 [20] was 23 nM, the Tmax [21] was 2 h and the inhibition in vivo at 3 mg/kg (Rattus norvegicus [22]) was 15%. It also gave a bioavailability [23] of 58%, an inhibition in vivo at 10 mg/kg (Rattus norvegicus [24]) of 36.2% and an IC50 [2] of 26 nM. For the same compound, the Activity (Mus musculus [25]) was “Dose-dependent effect”, the Activity (HepG2) was “Non-toxic” and the “Cp(f)” value (Plasma [26]) was 17.2 nM. The concentration at 24 h [27] was 351 ng/mL.
`Cc1c(CO)nc2ccc(-n3ccc(OCc4ccc(F)cc4)cc3=O)cn12` showed an IC50 [1] of over 1000 nM and an IC50 [2] of over 1000 nM.
With `Cc1c(C2CC2)nc2ccc(-n3ccc(OCc4ccc(C(F)(F)F)cc4)cc3=O)cn12` the IC50 [1] was 82 nM and the IC50 [2] was 72 nM.
Compound `CCc1nc2ccc(-n3ccc(OCc4ccccc4)cc3=O)cn2c1C` has an IC50 [1] of 120 nM and an IC50 [2] of 120 nM.
With `Cc1oc2ccc(NC(=O)COc3ccc(OC(F)(F)F)cc3)cc2c1C` the IC50 [1] was over 1000 nM and the IC50 [2] was over 1000 nM.
`Cc1c(CC#N)nc2ccc(-n3ccc(OCc4ccc(F)cc4)cc3=O)cn12` showed an IC50 [1] of 170 nM and an IC50 [2] of 180 nM.
For `Cc1c(C2CC2)nc2ccc(-n3ccc(OCc4cccs4)cc3=O)cn12`, the IC50 [1] was 130 nM and the IC50 [2] was 95 nM.
With `Cc1c(C2CC2)nc2ccc(-n3ccc(OCc4ccsc4)cc3=O)cn12` the IC50 [1] was 54 nM and the IC50 [2] was 25 nM.
`Cc1c(C2CC2)nc2ccc(-n3ccc(OCc4ccccc4)cc3=O)cn12` showed an IC50 [1] of 28 nM and an IC50 [2] of 42 nM.
`Cc1c(C2CC2)nc2ccc(-n3cccc(Oc4ccc(OC(F)(F)F)cc4)c3=O)cn12` showed an IC50 [1] of 240 nM and an IC50 [2] of 270 nM.
Compound `Cc1c(C2CC2)nc2ccc(-n3ccc(OCc4csc(Cl)c4)cc3=O)cn12` has an IC50 [1] of 7.5 nM, an IC50 [20] of 19 nM and an IC50 [2] of 7.7 nM.
With `Cc1c(C2CC2)nc2ccc(-n3ccc4c(c3=O)CCC(c3ccc(Cl)cc3)O4)cn12` (configuration not stated) the IC50 [1] was 62 nM and the IC50 [2] was 94 nM.
For `Cc1c(C2CC2)nc2ccc(-n3cnc(OCc4ccc(Cl)cc4)cc3=O)cn12`, the IC50 [1] was 140 nM, the logD [19] was 2.9 and the IC50 [2] was 150 nM.
Compound `Cc1c(C2CC2)nc2ccc(-n3ccc(OCc4ccc(Cl)cn4)cc3=O)cn12` has an IC50 [1] of 19 nM and an IC50 [2] of 24 nM.
`Cc1nc2ccc(NC(=O)COc3ccc(OC(F)(F)F)cc3)cn2c1C` gave an IC50 [1] of 7.8 nM and an IC50 [2] of 3.8 nM.
With `Cc1c(C2CC2)nc2ccc(-n3ccc4oc(-c5ccc(Cl)cc5)cc4c3=O)cn12` the IC50 [1] was 11 nM, the IC50 [20] was 42 nM and the IC50 [2] was 6.8 nM.
With `Cc1c(C2CC2)nc2ccc(-n3ccc(OCc4ccncc4)cc3=O)cn12` the IC50 [1] was over 1000 nM and the IC50 [2] was over 1000 nM.
With `Cc1c(C2CC2)nc2ccc(-n3ccc(OCc4cccnc4)cc3=O)cn12` the IC50 [1] was over 1000 nM and the IC50 [2] was over 1000 nM.

Reference: ChEMBL document CHEMBL3769308, “Melanin-Concentrating Hormone Receptor 1 Antagonists Lacking an Aliphatic Amine: Synthesis and Structure-Activity Relationships of Novel 1-(Imidazo[1,2-a]pyridin-6-yl)pyridin-2(1H)-one Derivatives” (J Med Chem, 2016)
